Reference: ChEMBL document CHEMBL3407339, “A novel series of thiazolyl-pyrazoline derivatives: synthesis and evaluation of antifungal activity, cytotoxicity and genotoxicity” (Eur J Med Chem, 2015)
Converted amounts (≈) assume the structure as drawn.

Columns and labels:
Nakaseomyces glabratus = assay: Antifungal activity against Candida glabrata clinical isolate after 48 hrs by broth microdilution assay; type: functional
Method in brief: (§1)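 Broth microdilution of DMSO stocks serially diluted in sterile water (4 to 0.0039 mg/mL). Yeasts grown on SDA at 37 °C for 24 h, suspended in double-strength PDB at 10⁵ spores/mL. Incubated at 37 °C for 48 h, then sprayed with 0.5% aqueous TTC. MIC = lowest concentration inhibiting visible growth. Ketoconazole reference.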

Candida albicans = assay: Antifungal activity against Candida albicans ATCC 90028 after 48 hrs by broth microdilution assay; type: functional; settings: ATCC 90028, 48 h; method in brief: as §1
Candida tropicalis = assay: Antifungal activity against Candida tropicalis NRLL Y 12968 after 48 hrs by broth microdilution assay; type: functional; settings: NRLL Y 12968, 48 h; method in brief: as §1
Pichia kudriavzevii = assay: Antifungal activity against Candida krusei NRLL Y 7179 after 48 hrs by broth microdilution assay; type: functional; settings: NRLL Y 7179, 48 h; method in brief: as §1
[Candida] zeylanoides = Antifungal activity against Candida zeylanoides NRLL Y 1774 after 48 hrs by broth microdilution assay; type: functional; settings: Dujonia zeylanoides, NRLL Y 1774, 48 h; method in brief: as §1
Candida parapsilosis = assay: Antifungal activity against Candida parapsilosis NRLL Y 12696 after 48 hrs by broth microdilution assay; type: functional; settings: Lodderomyces parapsilosis, NRLL Y 12696, 48 h; method in brief: as §1
Aspergillus flavus = assay: Antifungal activity against Aspergillus flavus NRRL 980 after 72 hrs by broth microdilution assay; type: functional; settings: NRRL 980, 72 h
Method in brief: (§2)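 Compounds dissolved in DMSO, diluted in sterile distilled water from 4 to 0.0039 mg/mL. Molds grown on PDA at 25 °C for 5 days, suspended in double-strength PDB at 10⁵ spores/mL. Incubated at 25 °C for 72 h; mycelial growth read under stereo microscope. MIC = lowest concentration inhibiting visible growth. Ketoconazole reference.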

Aspergillus niger = assay: Antifungal activity against Aspergillus niger ATCC 1094 after 72 hrs by broth microdilution assay; type: functional; settings: ATCC 1094, 72 h; method in brief: as §2
Aspergillus parasiticus = assay: Antifungal activity against Aspergillus parasiticus NRRL 465 after 72 hrs by broth microdilution assay; type: functional; settings: NRRL 465, 72 h; method in brief: as §2
Fusarium solani = assay: Antifungal activity against Fusarium solani NRRL 13414 after 72 hrs by broth microdilution assay; type: functional; settings: NRRL 13414, 72 h; method in brief: as §2
Salmonella typhimurium [1] = assay: Mutagenicity in Salmonella typhimurium TA98 at 0.156 mg/ml after 48 hrs by AMES MPF assay in presence of Sprague-Dawley rat liver microsomal S9 fraction relative to baseline; type: toxicity, organism-based; settings: salmonella enterica subsp. enterica serovar typhimurium
Method in brief: (§3)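 Ames MPF fluctuation test with TA98/TA100. Overnight cultures (37 °C, 14–16 h) mixed with exposure medium; ±Aroclor-1254-induced rat liver S9 (final 4.5% v/v). Compounds in DMSO, 0.156–5 mg/mL. 90 min exposure at 37 °C, then indicator medium; 48 wells per concentration, 48 h at 37 °C, in triplicate. Yellow wells counted; fold induction over baseline (mean + 1 SD of zero-dose control).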

Salmonella typhimurium [2] = assay: Mutagenicity in Salmonella typhimurium TA98 at 0.3125 mg/ml after 48 hrs by AMES MPF assay in presence of Sprague-Dawley rat liver microsomal S9 fraction relative to baseline; type: toxicity, organism-based; settings: salmonella enterica subsp. enterica serovar typhimurium; method in brief: as §3
Salmonella typhimurium [3] = assay: Mutagenicity in Salmonella typhimurium TA98 at 0.625 mg/ml after 48 hrs by AMES MPF assay in presence of Sprague-Dawley rat liver microsomal S9 fraction relative to baseline; type: toxicity, organism-based; settings: salmonella enterica subsp. enterica serovar typhimurium; method in brief: as §3
Salmonella typhimurium [4] = assay: Mutagenicity in Salmonella typhimurium TA98 at 1.25 mg/ml after 48 hrs by AMES MPF assay in presence of Sprague-Dawley rat liver microsomal S9 fraction relative to baseline; type: toxicity, organism-based; settings: salmonella enterica subsp. enterica serovar typhimurium; method in brief: as §3
Salmonella typhimurium [5] = assay: Mutagenicity in Salmonella typhimurium TA98 at 2.5 mg/ml after 48 hrs by AMES MPF assay in presence of Sprague-Dawley rat liver microsomal S9 fraction relative to baseline; type: toxicity, organism-based; settings: salmonella enterica subsp. enterica serovar typhimurium; method in brief: as §3
Salmonella typhimurium [6] = assay: Mutagenicity in Salmonella typhimurium TA98 at 5 mg/ml after 48 hrs by AMES MPF assay in presence of Sprague-Dawley rat liver microsomal S9 fraction relative to baseline; type: toxicity, organism-based; settings: salmonella enterica subsp. enterica serovar typhimurium; method in brief: as §3
Salmonella typhimurium [7] = assay: Mutagenicity in Salmonella typhimurium TA98 at 0.156 mg/ml after 48 hrs by AMES MPF assay in absence of Sprague-Dawley rat liver microsomal S9 fraction relative to baseline; type: toxicity, organism-based; settings: salmonella enterica subsp. enterica serovar typhimurium; method in brief: as §3
Salmonella typhimurium [8] = assay: Mutagenicity in Salmonella typhimurium TA98 at 0.3125 mg/ml after 48 hrs by AMES MPF assay in absence of Sprague-Dawley rat liver microsomal S9 fraction relative to baseline; type: toxicity, organism-based; settings: salmonella enterica subsp. enterica serovar typhimurium; method in brief: as §3
Salmonella typhimurium [9] = assay: Mutagenicity in Salmonella typhimurium TA98 at 0.625 mg/ml after 48 hrs by AMES MPF assay in absence of Sprague-Dawley rat liver microsomal S9 fraction relative to baseline; type: toxicity, organism-based; settings: salmonella enterica subsp. enterica serovar typhimurium; method in brief: as §3
Salmonella typhimurium [10] = assay: Mutagenicity in Salmonella typhimurium TA98 at 1.25 mg/ml after 48 hrs by AMES MPF assay in absence of Sprague-Dawley rat liver microsomal S9 fraction relative to baseline; type: toxicity, organism-based; settings: salmonella enterica subsp. enterica serovar typhimurium; method in brief: as §3
Salmonella typhimurium [11] = assay: Mutagenicity in Salmonella typhimurium TA98 at 2.5 mg/ml after 48 hrs by AMES MPF assay in absence of Sprague-Dawley rat liver microsomal S9 fraction relative to baseline; type: toxicity, organism-based; settings: salmonella enterica subsp. enterica serovar typhimurium; method in brief: as §3
Salmonella typhimurium [12] = assay: Mutagenicity in Salmonella typhimurium TA98 at 5 mg/ml after 48 hrs by AMES MPF assay in absence of Sprague-Dawley rat liver microsomal S9 fraction relative to baseline; type: toxicity, organism-based; settings: salmonella enterica subsp. enterica serovar typhimurium; method in brief: as §3
Salmonella typhimurium [13] = assay: Mutagenicity in Salmonella typhimurium TA100 at 0.156 mg/ml after 48 hrs by AMES MPF assay in presence of Sprague-Dawley rat liver microsomal S9 fraction relative to baseline; type: toxicity, organism-based; settings: salmonella enterica subsp. enterica serovar typhimurium; method in brief: as §3
Salmonella typhimurium [14] = assay: Mutagenicity in Salmonella typhimurium TA100 at 0.3125 mg/ml after 48 hrs by AMES MPF assay in presence of Sprague-Dawley rat liver microsomal S9 fraction relative to baseline; type: toxicity, organism-based; settings: salmonella enterica subsp. enterica serovar typhimurium; method in brief: as §3
Salmonella typhimurium [15] = assay: Mutagenicity in Salmonella typhimurium TA100 at 0.625 mg/ml after 48 hrs by AMES MPF assay in presence of Sprague-Dawley rat liver microsomal S9 fraction relative to baseline; type: toxicity, organism-based; settings: salmonella enterica subsp. enterica serovar typhimurium; method in brief: as §3
Salmonella typhimurium [16] = assay: Mutagenicity in Salmonella typhimurium TA100 at 1.25 mg/ml after 48 hrs by AMES MPF assay in presence of Sprague-Dawley rat liver microsomal S9 fraction relative to baseline; type: toxicity, organism-based; settings: salmonella enterica subsp. enterica serovar typhimurium; method in brief: as §3
Salmonella typhimurium [17] = assay: Mutagenicity in Salmonella typhimurium TA100 at 2.5 mg/ml after 48 hrs by AMES MPF assay in presence of Sprague-Dawley rat liver microsomal S9 fraction relative to baseline; type: toxicity, organism-based; settings: salmonella enterica subsp. enterica serovar typhimurium; method in brief: as §3
Salmonella typhimurium [18] = assay: Mutagenicity in Salmonella typhimurium TA100 at 5 mg/ml after 48 hrs by AMES MPF assay in presence of Sprague-Dawley rat liver microsomal S9 fraction relative to baseline; type: toxicity, organism-based; settings: salmonella enterica subsp. enterica serovar typhimurium; method in brief: as §3
Salmonella typhimurium [19] = assay: Mutagenicity in Salmonella typhimurium TA100 at 0.156 mg/ml after 48 hrs by AMES MPF assay in absence of Sprague-Dawley rat liver microsomal S9 fraction relative to baseline; type: toxicity, organism-based; settings: salmonella enterica subsp. enterica serovar typhimurium; method in brief: as §3
Salmonella typhimurium [20] = assay: Mutagenicity in Salmonella typhimurium TA100 at 0.3125 mg/ml after 48 hrs by AMES MPF assay in absence of Sprague-Dawley rat liver microsomal S9 fraction relative to baseline; type: toxicity, organism-based; settings: salmonella enterica subsp. enterica serovar typhimurium; method in brief: as §3
Salmonella typhimurium [21] = assay: Mutagenicity in Salmonella typhimurium TA100 at 0.625 mg/ml after 48 hrs by AMES MPF assay in absence of Sprague-Dawley rat liver microsomal S9 fraction relative to baseline; type: toxicity, organism-based; settings: salmonella enterica subsp. enterica serovar typhimurium; method in brief: as §3
Salmonella typhimurium [22] = assay: Mutagenicity in Salmonella typhimurium TA100 at 1.25 mg/ml after 48 hrs by AMES MPF assay in absence of Sprague-Dawley rat liver microsomal S9 fraction relative to baseline; type: toxicity, organism-based; settings: salmonella enterica subsp. enterica serovar typhimurium; method in brief: as §3
Salmonella typhimurium [23] = assay: Mutagenicity in Salmonella typhimurium TA100 at 2.5 mg/ml after 48 hrs by AMES MPF assay in absence of Sprague-Dawley rat liver microsomal S9 fraction relative to baseline; type: toxicity, organism-based; settings: salmonella enterica subsp. enterica serovar typhimurium; method in brief: as §3
Salmonella typhimurium [24] = assay: Mutagenicity in Salmonella typhimurium TA100 at 5 mg/ml after 48 hrs by AMES MPF assay in absence of Sprague-Dawley rat liver microsomal S9 fraction relative to baseline; type: toxicity, organism-based; settings: salmonella enterica subsp. enterica serovar typhimurium; method in brief: as §3
A549 = assay: Antiproliferative activity against human A549 cells after 24 hrs by XTT assay; type: functional, cell-based; settings: A549, 24 h
Method in brief: (§4)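 A549 cells in RPMI and NIH/3T3 cells in DMEM, each with fetal calf serum, antibiotics and 7.5% NaHCO₃, at 37 °C, 5% CO₂. Seeded at 20,000 cells/well, 24 h, then compounds added in medium at 500–3.9 doses (final DMSO <0.1%) for 24 h. XTT read after 3 h at 480 nm (ref 680 nm). IC₅₀ by non-linear regression; triplicates; cisplatin control.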

[25] = Cytotoxicity against mouse NIH/3T3 cells after 24 hrs by XTT assay; type: cell-based; settings: NIH3T3, 24 h; method in brief: as §4

Compound: Fc1ccc(C2CC(c3ccc(Cl)s3)=NN2c2nc(-c3ccc(Cl)cc3)cs2)cc1 (stereo unspecified)
- MIC (Nakaseomyces glabratus): 125 µg/mL (≈ 263 µM)
- MIC (Candida albicans): 250 µg/mL (≈ 527 µM)
- MIC (Candida tropicalis): 250 µg/mL (≈ 527 µM)
- MIC (Pichia kudriavzevii): 250 µg/mL (≈ 527 µM)
- MIC ([Candida] zeylanoides): 250 µg/mL (≈ 527 µM)
- MIC (Candida parapsilosis): 250 µg/mL (≈ 527 µM)
- MIC (Aspergillus flavus): 125 µg/mL (≈ 263 µM)
- MIC (Aspergillus niger): 250 µg/mL (≈ 527 µM)
- MIC (Aspergillus parasiticus): 250 µg/mL (≈ 527 µM)
- MIC (Fusarium solani): 250 µg/mL (≈ 527 µM)
- fold change (FC) (Salmonella typhimurium [1]): 0.68
- fold change (FC) (Salmonella typhimurium [2]): 0.81
- fold change (FC) (Salmonella typhimurium [3]): 0.95
- fold change (FC) (Salmonella typhimurium [4]): 0.81
- fold change (FC) (Salmonella typhimurium [5]): 0.54
- fold change (FC) (Salmonella typhimurium [6]): 0.81
- fold change (FC) (Salmonella typhimurium [7]): 0
- fold change (FC) (Salmonella typhimurium [8]): 0
- fold change (FC) (Salmonella typhimurium [9]): 0
- fold change (FC) (Salmonella typhimurium [10]): 0.67
- fold change (FC) (Salmonella typhimurium [11]): 0.67
- fold change (FC) (Salmonella typhimurium [12]): 1
- fold change (FC) (Salmonella typhimurium [13]): 3.23
- fold change (FC) (Salmonella typhimurium [14]): 3.92
- fold change (FC) (Salmonella typhimurium [15]): 3.46
- fold change (FC) (Salmonella typhimurium [16]): 3.69
- fold change (FC) (Salmonella typhimurium [17]): 3
- fold change (FC) (Salmonella typhimurium [18]): 3.92
- fold change (FC) (Salmonella typhimurium [19]): 1.67
- fold change (FC) (Salmonella typhimurium [20]): 0.67
- fold change (FC) (Salmonella typhimurium [21]): 0.33
- fold change (FC) (Salmonella typhimurium [22]): 0.33
- fold change (FC) (Salmonella typhimurium [23]): 1
- fold change (FC) (Salmonella typhimurium [24]): 0.33
- IC50 (A549): 125 µg/mL (≈ 263 µM)
- IC50 [25]: > 500 µg/mL
